Measurements as given in ChEMBL document CHEMBL4725393, “Prodrug Strategies to Improve the Solubility of the HCV NS5A Inhibitor Pibrentasvir (ABT-530)” (J Med Chem, 2020).
Values after ≈ are worked out from the molar mass of the structure shown.

Tests used:
[1] = Cmax in CD1 mouse assessed as pibrentasvir1 level at 6 mg/kg, po measured up to 24 hrs; assay type: ADME, organism-based; design: route oral, dose 6 mg/kg, time <=24; details: in vivo
Procedure, shortened: (§1)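 CD-1 mice with free access to food and water received an oral gavage of prodrug or PIB at 10 mL/kg in 0.2% HPMC. The dose was adjusted for prodrug MW to equal 6 mg/kg PIB. K2EDTA blood was drawn at 0.25, 0.5, 1, 3, 6, 9, 12 and 24 h. Plasma was spun at 3200 x g for 5 min at ~4°C and stored below -15°C. PIB and prodrug were measured; AUC in ng·h/mL, Cmax in ng/mL.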

[2] = Equilibrium solubility of compound at pH 7.4 incubated for 24 to 48 hrs by HPLC analysis; assay type: physicochemical; details: buffer, time 24-48 hrs
Procedure, shortened: (§2)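 For equilibrium solubility, excess solid was added to 3–4 mL of medium, in triplicate. Suspension pH was read after equilibration. Solids were removed by centrifugation at 4000 rpm at 25 °C, and the supernatant was passed through a 0.45 µm filter, discarding the first 2 mL. The filtrate was quantified by HPLC against standard curves.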

[3] = Solubility in FeSSIF at pH 5; assay type: physicochemical; procedure, shortened: as §2
[4] = Equilibrium solubility of compound at pH 1 incubated for 24 to 48 hrs by HPLC analysis; assay type: physicochemical; details: buffer, time 24-48 hrs; procedure, shortened: as §2
[5] = Stability of compound at pH 1 assessed as prodrug remaining level at 125 ug/ml incubated for 24 hrs by HPLC analysis; assay type: physicochemical; details: buffer, pH 1, 24 h, at 125 µg/mL
Procedure, shortened: (§3)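 A DMSO stock of about 1.25 mg/mL was diluted into 0.1 N HCl (pH 1) or 50 mM phosphate buffer (pH 7.4), giving final concentrations of ~125 µg/mL prodrug and 10% DMSO. The solution was filtered and held at 37 °C in the HPLC autosampler, with injections at several times over 24 h. Percent remaining was calculated from prodrug peak area relative to t0.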

[6] = Stability of compound at pH 7.4 assessed as prodrug remaining level at 125 ug/ml incubated for 24 hrs by HPLC analysis; assay type: physicochemical; details: buffer, pH 7.4, 24 h, at 125 µg/mL; procedure, shortened: as §3
[7] = AUC in CD1 mouse assessed as pibrentasvir1 level at 6 mg/kg, po measured up to 24 hrs; assay type: ADME, organism-based; design: route oral, dose 6 mg/kg, time <=24; details: in vivo; procedure, shortened: as §1
[8] = Half life of compound at pH 7.4 at 125 ug/ml at 37 degC by HPLC analysis; assay type: physicochemical; details: dose 125 µg/ml
[9] = Cmax in beagle dog assessed as pibrentasvir1 level at 40 mg, po measured up to 24 hrs; assay type: ADME, organism-based, Canis lupus familiaris; design: route oral, dose 40 mg, time <=24; details: in vivo
Procedure, shortened: (§4)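 The dose equalled 40 mg PIB after adjustment for prodrug MW. Food was returned at 12 h. K2EDTA plasma was sampled at 0.25–24 h. Cmax is in ng/mL and AUC in ng·h/mL.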

[10] = AUC in beagle dog assessed as pibrentasvir1 level at 40 mg, po measured up to 24 hrs; assay type: ADME, organism-based, Canis lupus familiaris; design: route oral, dose 40 mg, time <=24; details: in vivo; procedure, shortened: as §4
[11] = Cmax in CD1 mouse assessed as pibrentasvir1 level at 3 mg/kg, po measured up to 24 hrs; assay type: ADME, organism-based; design: route oral, dose 3 mg/kg, time <=24; details: in vivo
Procedure, shortened: (§5)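 CD-1 mice, fed ad libitum, were dosed orally at a prodrug-MW-adjusted dose equal to 3 mg/kg PIB, as a solution or suspension. Serial K2EDTA blood samples were taken from 0.25 to 24 h. Plasma was separated by centrifugation and kept frozen. PIB and prodrug levels were reported as Cmax (ng/mL) and AUC (ng·h/mL).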

[12] = AUC in CD1 mouse assessed as pibrentasvir1 level at 3 mg/kg, po measured up to 24 hrs; assay type: ADME, organism-based; design: route oral, dose 3 mg/kg, time <=24; details: in vivo; procedure, shortened: as §5

SMILES | Cmax [1] [ng/mL] | solubility thermodynamic [2] [µg/mL] | solubility [3] [µg/mL] | solubility thermodynamic [4] [µg/mL] | Stabilty [5] [%] | Stabilty [6] [%] | AUC [7] [ng·h/mL] | half-life at 125 ug/ml [8] [h] | Cmax [9] [ng/mL] | AUC [10] [ng·h/mL] | Cmax [11] [ng/mL] | AUC [12] [ng·h/mL]
COC(=O)N[C@H](C(=O)N1CCC[C@H]1c1nc2cc(F)c([C@H]3CC[C@H](c4cc5nc([C@@H]6CCCN6C(=O)[C@@H](NC(=O)OC)[C@@H](C)OC)n(COC(=O)c6cccc(OP(=O)(O)O)c6)c5cc4F)N3c3cc(F)c(N4CCC(c5ccc(F)cc5)CC4)c(F)c3)cc2[nH]1)[C@@H](C)OC | 96 | 827 (≈ 616 µM) | > 1000 | 397 (≈ 296 µM) | 96 | 100 | 1510 | – | – | – | – | –
COC(=O)N[C@H](C(=O)N1CCC[C@H]1c1nc2cc(F)c([C@H]3CC[C@H](c4cc5c(cc4F)nc([C@@H]4CCCN4C(=O)[C@@H](NC(=O)OC)[C@@H](C)OC)n5COC(=O)[C@@H](NC(=O)OCOP(=O)(O)O)C(C)C)N3c3cc(F)c(N4CCC(c5ccc(F)cc5)CC4)c(F)c3)cc2[nH]1)[C@@H](C)OC | 513 | > 1000 | > 1000 | 271 (≈ 194 µM) | 95 | 28 | 8930 | < 24 | – | – | – | –
COC(=O)N[C@H](C(=O)N1CCC[C@H]1c1nc2cc(F)c([C@H]3CC[C@H](c4cc5nc([C@@H]6CCCN6C(=O)[C@@H](NC(=O)OC)[C@@H](C)OC)n(COC(=O)c6ccccc6COP(=O)(O)O)c5cc4F)N3c3cc(F)c(N4CCC(c5ccc(F)cc5)CC4)c(F)c3)cc2[nH]1)[C@@H](C)OC | 622 | < 0.2 | > 1000 | 99 (≈ 72.9 µM) | 99 | 89 | 10700 | – | 115 | 1150 | – | –
COC(=O)N[C@H](C(=O)N1CCC[C@H]1c1nc2cc(F)c([C@H]3CC[C@H](c4cc5c(cc4F)nc([C@@H]4CCCN4C(=O)[C@@H](NC(=O)OC)[C@@H](C)OC)n5COC(=O)c4ccccc4COP(=O)(O)O)N3c3cc(F)c(N4CCC(c5ccc(F)cc5)CC4)c(F)c3)cc2[nH]1)[C@@H](C)OC | 132 | 92 (≈ 67.8 µM) | > 1000 | 543 (≈ 400 µM) | 98 | 84 | 2420 | – | – | – | – | –
COC(=O)N[C@H](C(=O)N1CCC[C@H]1c1nc2cc(F)c([C@H]3CC[C@H](c4cc5c(cc4F)nc([C@@H]4CCCN4C(=O)[C@@H](NC(=O)OC)[C@@H](C)OC)n5COC(=O)[C@@H](N)C(C)C)N3c3cc(F)c(N4CCC(c5ccc(F)cc5)CC4)c(F)c3)cc2[nH]1)[C@@H](C)OC | – | < 0.2 | – | > 1000 | – | – | – | – | – | – | – | –
COC(=O)N[C@H](C(=O)N1CCC[C@H]1c1nc2cc(F)c([C@H]3CC[C@H](c4cc5c(cc4F)nc([C@@H]4CCCN4C(=O)[C@@H](NC(=O)OC)[C@@H](C)OC)n5COC(=O)N(C)c4ncccc4COP(=O)(O)O)N3c3cc(F)c(N4CCC(c5ccc(F)cc5)CC4)c(F)c3)cc2[nH]1)[C@@H](C)OC | 567 | > 1000 | > 1000 | > 1000 | 92 | 90 | 9750 | – | – | – | – | –
COC(=O)N[C@H](C(=O)N1CCC[C@H]1c1nc2cc(F)c([C@H]3CC[C@H](c4cc5nc([C@@H]6CCCN6C(=O)[C@@H](NC(=O)OC)[C@@H](C)OC)n(COC(=O)[C@@H](NC(=O)OCOP(=O)(O)O)C(C)C)c5cc4F)N3c3cc(F)c(N4CCC(c5ccc(F)cc5)CC4)c(F)c3)cc2[nH]1)[C@@H](C)OC | 498 | < 0.1 | > 1000 | 114 (≈ 81.6 µM) | 95 | 38 | 8840 | – | 16 | 122 | – | –
COC(=O)N[C@H](C(=O)N1CCC[C@H]1c1nc2cc([C@H]3CC[C@H](c4cc5nc([C@@H]6CCCN6C(=O)[C@@H](NC(=O)OC)[C@@H](C)OC)n(COP(=O)(O)O)c5cc4F)N3c3cc(F)c(N4CCC(c5ccc(F)cc5)CC4)c(F)c3)c(F)cc2n1COP(=O)(O)O)[C@@H](C)OC | – | 123 (≈ 92.1 µM) | – | 135 (≈ 101 µM) | 100 | – | – | – | 40 | 355 | 396 | 6070
